Assay results published in ChEMBL document CHEMBL1130141, “Mapping the peripheral benzodiazepine receptor binding site by conformationally restrained derivatives of 1-(2-chlorophenyl)-N-methyl-N-(1-methylpropyl)-3- isoquinolinecarboxamide (PK11195)” (J Med Chem, 1997).
Activity calls are given as the source filed them. The calls are words filed in the database; no cut-off is given here.

Legend:
Translocator protein [1] = molecular target: T1, Translocator protein (Rattus norvegicus, UniProt P16257); test: In vitro displacement of [3H]PK11195 from the peripheral benzodiazepine receptor (PBR) in rat cortex
T1 sequence (P16257 whole entry, looked up): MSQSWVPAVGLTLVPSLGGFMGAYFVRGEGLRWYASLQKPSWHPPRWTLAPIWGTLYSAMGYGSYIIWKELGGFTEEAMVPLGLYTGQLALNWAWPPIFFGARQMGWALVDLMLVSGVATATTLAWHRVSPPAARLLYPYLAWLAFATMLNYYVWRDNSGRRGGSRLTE

Translocator protein [2] = molecular target: T1, Translocator protein; test: In vitro binding affinity (pIC50) was tested against peripheral benzodiazepine receptor (PBR) in rat.
[3] = molecular target: Translocator protein (Rattus norvegicus) (UniProt P16257); test: In vitro binding affinity (pIC50) for peripheral benzodiazepine receptor (PBR) in rat (inactive)
Chain of Translocator protein (Rattus norvegicus) (P16257 whole entry, looked up): as above
Summary of the method: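 Male CD rat cerebral cortex, stored at -80°C, homogenized in ice-cold 50 mM PBS pH 7.4 with 100 mM NaCl and washed by centrifugation. Membranes used at 2.3 mg tissue per sample with 1 nM [3H]PK11195 for 120 min at 4°C, then filtered on GF/B and counted by scintillation. Nonspecific binding defined with 1 µM PK11195. IC50 from curve fitting of 6 concentrations.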

Structure (SMILES): CN(Cc1ccccc1)C(=O)c1nc2ccccc2c2c1OCCc1ccccc1-2
- IC50 (Translocator protein [1]): 10 nM
- IC50 (Translocator protein [2]): 10 nM

Structure (SMILES): CCC(C)N1Cc2c(nc3ccccc3c2-c2ccccc2F)C1=O (stereo not given)
- IC50 (Translocator protein [1]): > 10000 nM

Structure (SMILES): O=C1c2nc3ccccc3c(-c3ccccc3)c2CCCN1Cc1ccccc1
- IC50 (Translocator protein [1]): 170 nM
- IC50 (Translocator protein [2]): 170 nM

Structure (SMILES): CCC(C)N(C)C(=O)c1nc2ccccc2c(-c2ccccc2)c1C (stereo not given)
- IC50 (Translocator protein [1]): 2.1 nM
- IC50 (Translocator protein [2]): 2.09 nM

Structure (SMILES): CCC(C)NC(=O)c1nc(-c2ccccc2)c2ccccc2c1C (stereo not given)
- IC50 (Translocator protein [1]): 550 nM
- IC50 (Translocator protein [2]): 550 nM

Structure (SMILES): Cc1c(C(=O)N(C)Cc2ccccc2)nc2ccccc2c1-c1ccccc1
- IC50 (Translocator protein [1]): 2.1 nM
- IC50 (Translocator protein [2]): 2.09 nM

Structure (SMILES): Cc1c(C(=O)N(C)c2ccc(Cl)cc2)nc2ccccc2c1-c1ccccc1
- IC50 (Translocator protein [1]): 6.4 nM
- IC50 (Translocator protein [2]): 6.46 nM

Structure (SMILES): O=C1c2nc(-c3ccccc3)c3ccccc3c2C=CCN1Cc1ccccc1
- IC50 (Translocator protein [1]): 45 nM
- IC50 (Translocator protein [2]): 45.7 nM

Structure (SMILES): Cc1c(C(=O)N(C)Cc2ccccc2)nc(-c2ccccc2)c2ccccc12
- IC50 (Translocator protein [1]): 3.1 nM
- IC50 (Translocator protein [2]): 3.09 nM

Structure (SMILES): Cc1c(C(=O)NCc2ccc(Cl)cc2)nc2ccccc2c1-c1ccccc1F
- IC50 (Translocator protein [1]): 270 nM
- IC50 (Translocator protein [2]): 269 nM

Structure (SMILES): CCC(C)NC(=O)c1nc2ccccc2c(-c2ccccc2)c1C (stereo not given)
- IC50 (Translocator protein [1]): 230 nM
- IC50 (Translocator protein [2]): 229 nM

Structure (SMILES): Cc1c(C(=O)N(C)Cc2ccc(Cl)cc2)nc2ccccc2c1-c1ccccc1F
- IC50 (Translocator protein [1]): 3.4 nM
- IC50 (Translocator protein [2]): 3.39 nM

Structure (SMILES): CN(Cc1ccccc1)C(=O)c1nc2ccccc2c2c1CCc1ccccc1-2
- IC50 (Translocator protein [1]): 8.9 nM
- IC50 (Translocator protein [2]): 8.91 nM

Structure (SMILES): O=C1c2nc3ccccc3c(-c3ccccc3)c2CN1Cc1ccccc1
- IC50 (Translocator protein [1]): > 10000 nM

Structure (SMILES): CCCCC1c2c(nc3ccccc3c2-c2ccccc2)C(=O)N1Cc1ccccc1 (stereo not given)
- IC50 (Translocator protein [1]): 810 nM
- IC50 (Translocator protein [2]): 813 nM

Structure (SMILES): CCC(C)NC(=O)c1nc2ccccc2c(-c2ccccc2F)c1C (stereo not given)
- IC50 (Translocator protein [1]): 13 nM
- IC50 (Translocator protein [2]): 12.9 nM

Structure (SMILES): COc1ccc(N(C)C(=O)c2nc3ccccc3c(-c3ccccc3)c2C)cc1
- IC50 (Translocator protein [1]): 8.8 nM
- IC50 (Translocator protein [2]): 8.71 nM

Structure (SMILES): Cc1c(C(=O)NCc2ccccc2)nc2ccccc2c1-c1ccccc1
- IC50 (Translocator protein [1]): 1200 nM
- IC50 (Translocator protein [2]): 1200 nM

Structure (SMILES): Cc1c(C(=O)NCc2ccc(Cl)cc2)nc2ccccc2c1-c1ccccc1
- IC50 (Translocator protein [1]): 1700 nM
- IC50 (Translocator protein [2]): 1700 nM

Structure (SMILES): O=C1c2nc(-c3ccccc3)c3ccccc3c2CN1Cc1ccccc1
- IC50 (Translocator protein [1]): 480 nM
- IC50 (Translocator protein [2]): 479 nM

Structure (SMILES): CCC(C)N1CCCc2c(nc3ccccc3c2-c2ccccc2)C1=O (stereo not given)
- IC50 (Translocator protein [1]): 1200 nM
- IC50 (Translocator protein [2]): 1200 nM

Structure (SMILES): CCC(C)N1CCCc2c(nc(-c3ccccc3)c3ccccc23)C1=O (stereo not given)
- IC50 (Translocator protein [1]): 780 nM
- IC50 (Translocator protein [2]): 794 nM

Structure (SMILES): Cc1c(C(=O)N(C)Cc2ccc(Cl)cc2)nc2ccccc2c1-c1ccccc1
- IC50 (Translocator protein [1]): 9.8 nM
- IC50 (Translocator protein [2]): 9.77 nM

Structure (SMILES): CCC(C)N(C)C(=O)c1nc(-c2ccccc2)c2ccccc2c1C (stereo not given)
- IC50 (Translocator protein [1]): 11 nM
- IC50 (Translocator protein [2]): 11.2 nM

Structure (SMILES): CCC(C)N1CC=Cc2c(nc(-c3ccccc3)c3ccccc23)C1=O (stereo not given)
- IC50 (Translocator protein [1]): 490 nM
- IC50 (Translocator protein [2]): 490 nM

Structure (SMILES): CCC(C)N1Cc2c(nc(-c3ccccc3)c3ccccc23)C1=O (stereo not given)
- IC50 (Translocator protein [1]): 620 nM
- IC50 (Translocator protein [2]): 617 nM

Structure (SMILES): CN1CCCc2c(nc3ccccc3c2-c2ccccc2)C1=O
- IC50 (Translocator protein [1]): > 10000 nM

Structure (SMILES): CCC(C)N1Cc2c(nc3ccccc3c2-c2ccccc2)C1=O (stereo not given)
- IC50 (Translocator protein [1]): > 10000 nM
- Log IC50 [3]: inactive

Structure (SMILES): CCC(C)N(C)C(=O)c1nc2ccccc2c(-c2ccccc2F)c1C (stereo not given)
- IC50 (Translocator protein [1]): 2.9 nM
- IC50 (Translocator protein [2]): 2.88 nM
